Results as given in ChEMBL document CHEMBL1153592, “1,8-Naphthyridine-3-carboxamide derivatives with anticancer and anti-inflammatory activity” (Eur J Med Chem, 2009).
pIC50: −log10 of the molar value. The source made the active and inactive calls. The calls are words filed in the database; no cut-off is given here.

Legend:
[1] = tested on: KB; assay: Cytotoxicity against human KB cells after 72 hrs by MTT assay; format: functional, cell-based
[2] = Antiinflammatory activity in C57BL/6 mouse DC assessed as inhibition of LPS-induced IL1-beta production at 0.1 ug/ml after 24 hrs by ELISA; format: functional
Procedure, shortened: (§1)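 Dendritic cells grown from femoral bone marrow of 8–12-week-old C57BL/6 mice in RPMI-1640 with 10% FBS and 20 ng/ml rmGM-CSF at 37 °C, 5% CO2. Day-6 immature DCs were stimulated with 10 ng/ml LPS plus compound for 24 h. Supernatant cytokine/chemokine measured by ELISA (pg/ml); % change = (B−A)/A×100, versus LPS-stimulated DCs alone.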

[3] = tested on: SW-620; assay: Cytotoxicity against human SW620 cells after 72 hrs by MTT assay; format: functional, cell-based; details: SW-620, 72 h
[4] = tested on: MIA PaCa-2; assay: Cytotoxicity against human MIAPaCa2 cells after 72 hrs by MTT assay; format: functional, cell-based; details: MIA PaCa-2, 72 h
[5] = Antiinflammatory activity in C57BL/6 mouse DC assessed as inhibition of LPS-induced IL1-beta production at 1 ug/ml after 24 hrs by ELISA; format: functional; procedure, shortened: as §1
[6] = tested on: ECV-304; assay: Cytotoxicity against human ECV304 cells after 72 hrs by MTT assay; format: functional, cell-based; details: for pIC50: Homo sapiens, ECV-304, 72 h, read-out: IC50
[7] = Antiinflammatory activity in C57BL/6 mouse DC assessed as inhibition of LPS-induced IL-6 production at 1 ug/ml after 24 hrs by ELISA; format: functional; procedure, shortened: as §1
[8] = tested on: A549; assay: Cytotoxicity against human A549 cells after 72 hrs by MTT assay; format: functional, cell-based; details: A549, 72 h
[9] = tested on: K562; assay: Cytotoxicity against human K562 cells after 72 hrs by MTT assay; format: functional, cell-based; details: K562, 72 h
[10] = Antiinflammatory activity in C57BL/6 mouse DC assessed as inhibition of LPS-induced IL-6 production at 0.1 ug/ml after 24 hrs by ELISA; format: functional; procedure, shortened: as §1
[11] = tested on: HBL-100; assay: Cytotoxicity against human HBL100 cells after 72 hrs by MTT assay; format: functional, cell-based; details: HBL-100, 72 h
[12] = tested on: DU-145; assay: Cytotoxicity against human DU145 cells after 72 hrs by MTT assay; format: functional, cell-based; details: DU-145, 72 h
[13] = tested on: PA-1; assay: Cytotoxicity against human PA1 cells after 72 hrs by MTT assay; format: functional, cell-based; details: PA-1, 72 h
[14] = Cytotoxicity against mouse NIH/3T3 cells after 72 hrs by MTT assay; format: cell-based, NIH3T3; details: for pIC50: Mus musculus, NIH3T3, 72 h, read-out: IC50; for IC50: nih3t3
[15] = Cytotoxicity against mouse NIH/3T3 cells at 10 uM after 72 hrs by MTT assay; format: cell-based; details: nih3t3, 72 h
Procedure, shortened: (§2)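 Three-day MTT screen with 5000–10,000 cells/well and 72 h compound exposure at the top screening concentration. After 3 h of MTT uptake, lysis with 10% SDS–0.01 N HCl, then A540 read after 1 h. % cytotoxicity = (1 − X/R1)×100, where X is treated minus blank absorbance and R1 is untreated control absorbance.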

[16] = tested on: DU-145; assay: Cytotoxicity against human DU145 cells at 10 uM after 72 hrs by MTT assay; format: functional, cell-based; procedure, shortened: as §2
[17] = tested on: MIA PaCa-2; assay: Cytotoxicity against human MIAPaCa2 cells at 10 uM after 72 hrs by MTT assay; format: functional, cell-based; procedure, shortened: as §2
[18] = tested on: HBL-100; assay: Cytotoxicity against human HBL100 cells at 10 uM after 72 hrs by MTT assay; format: functional, cell-based; procedure, shortened: as §2
[19] = tested on: ECV-304; assay: Cytotoxicity against human ECV304 cells at 10 uM after 72 hrs by MTT assay; format: functional, cell-based; procedure, shortened: as §2
[20] = tested on: KB; assay: Cytotoxicity against human KB cells at 10 uM after 72 hrs by MTT assay; format: functional, cell-based; procedure, shortened: as §2
[21] = tested on: PA-1; assay: Cytotoxicity against human PA1 cells at 10 uM after 72 hrs by MTT assay; format: functional, cell-based; procedure, shortened: as §2
[22] = tested on: SW-620; assay: Cytotoxicity against human SW620 cells at 10 uM after 72 hrs by MTT assay; format: functional, cell-based; procedure, shortened: as §2
[23] = tested on: A549; assay: Cytotoxicity against human A549 cells at 10 uM after 72 hrs by MTT assay; format: functional, cell-based; procedure, shortened: as §2
[24] = tested on: K562; assay: Cytotoxicity against human K562 cells at 10 uM after 72 hrs by MTT assay; format: functional, cell-based; procedure, shortened: as §2

Structure (SMILES)	pIC50 [1]	inhibition (INH) [2] [%]	pIC50 [3]	pIC50 [4]	inhibition (INH) [5] [%]	pIC50 [6]	inhibition (INH) [7] [%]	pIC50 [8]	pIC50 [9]	inhibition (INH) [10] [%]	pIC50 [11]	pIC50 [12]	pIC50 [13]	pIC50 [14]	IC50 [14]	other results
C#CCn1cc(C(=O)NC(CC(=O)NC2CCCC2)c2ccccc2)c(=O)c2cc(F)c(Cl)nc21 (centres undefined)	5.31	83.4	5.68	5.36	102	5.29	100	5.21	5.14	80.1	5.70	< 5.00	6.17	5.62	–	–
C#CCn1cc(C(=O)NC(CC(=O)NC2CCCC2)c2ccccc2)c(=O)c2ccc(Cl)nc21 (centres undefined)	< 5.00	82	5.57	5.62	18.1	5.11	81.7	5.02	5.17	79.8	5.49	< 5.00	5.96	5.36	–	–
C#CCn1cc(C(=O)NC(CC(=O)Nc2ccccn2)c2ccccc2)c(=O)c2cc(F)c(Cl)nc21 (centres undefined)	5.64	83.4	5.64	< 5.00	109.6	< 5.00	99.1	< 5.00	< 5.00	75.5	< 5.00	5.68	< 5.00	5.38	–	–
C#CCn1cc(C(=O)NC(CC(=O)Nc2ccccc2)c2ccccc2)c(=O)c2ccc(Cl)nc21 (centres undefined)	< 5.00	28.3	5.54	5.52	99.4	5.40	75.4	< 5.00	5.11	69.5	5.40	< 5.00	6.27	5.36	–	–
C#CCn1cc(C(=O)NC(C(=O)NC2CCCC2)c2ccccc2)c(=O)c2cc(F)c(Cl)nc21 (centres undefined)	5.46	–	5.47	5.77	–	5.49	–	< 5.00	5.23	–	5.29	5.49	5.74	6.40	–	–
C#CCn1cc(C(=O)NC(C(=O)Nc2ccccc2)c2ccccc2)c(=O)c2cc(F)c(N3CCCC3)nc21 (centres undefined)	–	–	–	–	–	–	–	–	–	–	–	–	–	–	–	Activity [15]: Not Active; Activity [16]: inactive; Activity [17]: inactive; Activity [18]: inactive; Activity [19]: inactive; Activity [20]: inactive; Activity [21]: inactive; Activity [22]: inactive; Activity [23]: inactive; Activity [24]: inactive
C#CCn1cc(C(=O)NC(C(=O)Nc2ccccc2)c2ccccc2)c(=O)c2ccc(Cl)nc21 (centres undefined)	5.68	82	5.66	5.01	86.3	< 5.00	91.7	< 5.00	5.48	76.5	5.11	5.77	< 5.00	–	Not Active	–
C#CCn1cc(C(=O)NC(CC(=O)Nc2ccccn2)c2ccccc2)c(=O)c2ccc(Cl)nc21 (centres undefined)	5.28	57.3	5.54	< 5.00	82	< 5.00	82.9	< 5.00	5.23	78.2	< 5.00	5.31	5.77	–	Not Active	–
C#CCn1cc(C(=O)NC(C(=O)NC2CCCC2)c2ccccc2)c(=O)c2cccnc21 (centres undefined)	5.35	–	< 5.00	< 5.00	–	< 5.00	–	< 5.00	< 5.00	–	< 5.00	< 5.00	< 5.00	–	Not Active	–
C#CCn1cc(C(=O)NC(CC(=O)NC2CCCCC2)c2ccccc2)c(=O)c2cccnc21 (centres undefined)	–	–	–	–	–	–	–	–	–	–	–	–	–	–	–	Activity [15]: Not Active; Activity [16]: inactive; Activity [17]: inactive; Activity [18]: inactive; Activity [19]: inactive; Activity [20]: inactive; Activity [21]: inactive; Activity [22]: inactive; Activity [23]: inactive; Activity [24]: inactive
C#CCn1cc(C(=O)NC(C(=O)Nc2ccccc2)c2ccccc2)c(=O)c2cc(F)c(Cl)nc21 (centres undefined)	5.96	44.3	5.85	< 5.00	97	5.04	99.9	< 5.00	5.30	84.4	< 5.00	6.22	6.30	–	Not Active	–
C#CCn1cc(C(=O)NC(C(=O)NC2CCCC2)c2ccccc2)c(=O)c2ccc(Cl)nc21 (centres undefined)	–	–	–	–	–	–	–	–	–	–	–	–	–	–	–	Activity [15]: Not Active; Activity [16]: inactive; Activity [17]: inactive; Activity [18]: inactive; Activity [19]: inactive; Activity [20]: inactive; Activity [21]: inactive; Activity [22]: inactive; Activity [23]: inactive; Activity [24]: inactive
C#CCn1cc(C(=O)NC(C(=O)NC2CCCCC2)c2ccccc2)c(=O)c2ccc(Cl)nc21 (centres undefined)	–	–	–	–	–	–	–	–	–	–	–	–	–	–	–	Activity [15]: Not Active; Activity [16]: inactive; Activity [17]: inactive; Activity [18]: inactive; Activity [19]: inactive; Activity [20]: inactive; Activity [21]: inactive; Activity [22]: inactive; Activity [23]: inactive; Activity [24]: inactive
C#CCn1cc(C(=O)NC(C(=O)Nc2ccccc2)c2ccccc2)c(=O)c2cccnc21 (centres undefined)	5.52	39.9	< 5.00	< 5.00	64.6	< 5.00	79.3	< 5.00	< 5.00	79.3	< 5.00	5.06	5.05	–	Not Active	–
C#CCn1cc(C(=O)NC(C(=O)NC2CCCCC2)c2ccccc2)c(=O)c2cccnc21 (centres undefined)	–	–	–	–	–	–	–	–	–	–	–	–	–	–	–	Activity [15]: Not Active; Activity [16]: inactive; Activity [17]: inactive; Activity [18]: inactive; Activity [19]: inactive; Activity [20]: inactive; Activity [21]: inactive; Activity [22]: inactive; Activity [23]: inactive; Activity [24]: inactive
C#CCn1cc(C(=O)NC(C(=O)NC2CCCCC2)c2ccccc2)c(=O)c2cc(F)c(Cl)nc21 (centres undefined)	< 5.00	–	< 5.00	< 5.00	–	< 5.00	–	< 5.00	< 5.00	–	< 5.00	< 5.00	5.74	5.13	–	–
C#CCn1cc(C(=O)NC(CC(=O)NC2CCCCC2)c2ccccc2)c(=O)c2cc(F)c(Cl)nc21 (centres undefined)	< 5.00	–	< 5.00	5.31	–	5.01	–	< 5.00	5.21	–	< 5.00	5.10	5.64	–	Not Active	–
COc1cccc2c1C(=O)c1c(O)c3c(c(O)c1C2=O)C[C@@](O)(C(=O)CO)C[C@@H]3O[C@H]1C[C@H](N)[C@H](O)[C@H](C)O1 [DOXORUBICIN]	–	–	7.10	6.82	–	–	–	–	–	–	6.62	7.00	6.20	6.41	–	IC50 ([6]; ecv-304): Not Active
